Values after ≈ are worked out from the molar mass of the structure shown.
Tests used:
[1] = system: E. granulosus protoscoleces; assay: Protoscolicidal; type: cell-based; details: Echinococcus granulosus; for IC50: read-out: IC50 protoscolicidal activity; for viability at 25 µg/mL / viability at 50 µg/mL / viability at 75 µg/mL / viability at 100 µg/mL / viability at 125 µg/mL: read-out: viability of protoscoleces
In short: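 Protoscoleces came from hydatid cysts of naturally infected sheep, settled without centrifugation, washed three times in HBSS, and cultured in RPMI 1640 (12 mM HEPES, glutamine, antibiotics, amphotericin B, 10 % FCS, glucose). Within 10 days, ~500 protoscoleces in 20 ml medium received test compound at 25–125 µg/ml; DMSO control. Viability was scored by motility and 0.1 % trypan blue exclusion in 10 random fields (10X). Triplicate; IC50 by nonlinear regression.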

HepG2 cells = assay: In-vitro cytotoxicity MTT assay on HepG2 cell line; type: cell-based, human; details: 125 μg/ml, third day
In short: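 HepG2 monolayers in phenol-red-free DMEM with 10 % FCS, penicillin and streptomycin, grown 48 h at 37 °C/5 % CO2 to confluency. Test compound in DMSO at 25, 50, 75, 100, 125 µg; medium-only negative control with matched DMSO. After 48 h at 37 °C, MTT (5 mg/mL) added for 4 h, then DMSO-dissolved formazan read at 570/655 nm. Triplicate; viability relative to untreated cells.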

[2] = system: protoscoleces and metacestodes of Echinococcus granulosus; details: cited from earlier work

| SMILES | IC50 [1] | viability at 25 µg/mL [1] | viability at 50 µg/mL [1] | viability at 75 µg/mL [1] | viability at 100 µg/mL [1] | viability at 125 µg/mL [1] | cell survival rate of HepG2 (HepG2 cells) | antiechinococcal activity [2] |
| --- | --- | --- | --- | --- | --- | --- | --- | --- |
| Cc1ccc(NC(=O)c2c(F)c(F)c(F)c(F)c2F)cc1 [Compound 20, 2,3,4,5,6-pentafluoro-N-p-tolylbenzamide] | 39.5 µg/mL (≈ 131 µM) | 54.3% | 50.6% | 18.3% | 9.6% | 0% | 32% |  |
| Cc1ccc(NC(=O)c2ccc(OC(F)(F)F)cc2)cc1 [Compound 16, N-p-tolyl-4-(trifluoromethoxy)benzamide] | 66.5 µg/mL (≈ 225 µM) | 72.6% | 62.6% | 45.3% | 39.6% | 30% | 38% |  |
| CC(=O)Oc1ccccc1C(=O)Nc1ncc([N+](=O)[O-])s1 [Nitazoxanide] |  |  |  |  |  |  |  | potent antiechinococcal activity |
| Cc1ccc(NC(=O)c2cccc3ccccc23)cc1 [Compound 10, N-p-tolyl-1-naphthamide] | 29.5 µg/mL (≈ 113 µM) | 47.3% | 20% | 10.3% | 0% | 0% | 40% |  |
| CCCCCc1ccc(C(=O)Nc2ccc(C)cc2)cc1 [Compound 18, 4-pentyl-N-p-tolylbenzamide] | 45 µg/mL (≈ 160 µM) | 63.3% | 49.6% | 38.3% | 29% | 21% | approximately 54% |  |
| Cc1ccc(NC(=O)c2cc([N+](=O)[O-])cc([N+](=O)[O-])c2)cc1 [Compound 6, 3,5-dinitro-N-p-tolylbenzamide] | 77 µg/mL (≈ 256 µM) | 72.6% | 66.6% | 53.6% | 43% | 32.3% | 36% |  |
